Experimental data taken from ChEMBL document CHEMBL1133340, “Design, synthesis, and structure-activity relationship studies of ATP analogues as DNA gyrase inhibitors” (2000).
Values after ≈ are worked out from the molar mass of the structure shown.

Key:
[1] = target: T1, DNA gyrase (Escherichia coli) (UniProt P0AES6+P0AES4); test: Maximum non-effective concentration against in vitro Escherichia coli DNA gyrase supercoiling activity was determined by coupled spectrophotometric ATPase assay; format: protein-complex assay
Summary of the method: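 E. coli DNA gyrase ATPase activity measured in a coupled spectrophotometric system with pyruvate kinase and lactate dehydrogenase, following NADH disappearance as ATP is consumed; supercoiling assay used for validation. Value reported as maximum non-effective concentration (MNEC), the highest inhibitor concentration showing no gyrase inhibition.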

[2] = target: T1, DNA gyrase (Escherichia coli)
Streptococcus pyogenes = test: Compound was tested in vitro for antibacterial activity against Streptococcus pyogenes beta15; format: functional
Summary of the method: (§1)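 MIC by 2-fold agar dilution on Mueller-Hinton agar, inoculum 10⁴ CFU per spot.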

Staphylococcus aureus [3] = test: Compound was tested in vitro for antibacterial activity against Staphylococcus aureus H19982; format: functional; summary of the method: as §1
Staphylococcus aureus [4] = test: Compound was tested in vitro for antibacterial activity against Staphylococcus aureus ATCC 25923; format: functional; summary of the method: as §1
Staphylococcus aureus [5] = test: Compound was tested in vitro for antibacterial activity against Staphylococcus aureus NovoR; format: functional; summary of the method: as §1
Staphylococcus aureus [6] = test: Compound was tested in vitro for antibacterial activity against Staphylococcus aureus Coum-R; format: functional; summary of the method: as §1
[7] = system: Staphylococcus epidermidis; test: Compound was tested in vitro for antibacterial activity against Staphylococcus epidermidis ATCC 14990; format: functional; summary of the method: as §1
Staphylococcus aureus [8] = test: Compound was tested in vitro for antibacterial activity against Staphylococcus aureus Smith QR-54; format: functional; summary of the method: as §1
Enterococcus faecium = test: Compound was tested in vitro for antibacterial activity against Enterococcus faecium vanA E23-8; format: functional; summary of the method: as §1
Staphylococcus aureus [9] = test: Compound was tested in vitro for antibacterial activity against Staphylococcus aureus Smith; format: functional; summary of the method: as §1

**Q.** `CCOC(=O)c1cccc(Oc2nc(N)c3c(C)nn(-c4cc(Cl)cc(Cl)c4)c3n2)c1` was tested. Which MNEC [1] did it give?
**A.** 63 µg/mL

**Q.** For `CCOC(=O)c1c(O)oc2cc(Oc3nc(N)c4c(CC)nn(-c5cc(Cl)cc(Cl)c5)c4n3)ccc2c1=O`, which MNEC [2] is on record?
**A.** 2 µg/mL

**Q.** With `Cc1ccc(Oc2nc(N)c3c(C)nn(-c4cc(Cl)cc(Cl)c4)c3n2)cn1` as the molecule, how does the MNEC [1] read?
**A.** 125 µg/mL

**Q.** `Cc1ccc(Oc2nc(N)n3ncc(-c4ccc(Cl)c(Cl)c4)c3n2)cn1` was tested. Which MNEC [1] did it give?
**A.** < 16 µg/mL

**Q.** What about the MNEC [2] of the same molecule?
**A.** > 63 µg/mL

**Q.** How did the MNEC [2] turn out when `CCc1nn(-c2cccc(F)c2)c2nc(Sc3cccc(C(=O)O)c3)nc(N)c12` was run?
**A.** 8 µg/mL

**Q.** For `Nc1nc(Oc2ccc3c(O)cc(=O)oc3c2)nc2c1cnn2-c1cc(Cl)cc(Cl)c1`, which MNEC [2] is on record?
**A.** 0.5 µg/mL

**Q.** What does the source list for `CCCCNC(=O)Nc1c(O)oc2cc(Oc3nc(N)c4c(CC)nn(-c5cc(Cl)cc(Cl)c5)c4n3)ccc2c1=O`?
**A.** MIC (Streptococcus pyogenes): 2 µg/mL (≈ 3.34 µM); MIC (Staphylococcus aureus [3]): 4 µg/mL (≈ 6.68 µM); MIC (Staphylococcus aureus [4]): 4 µg/mL (≈ 6.68 µM); MNEC [2]: 0.5 µg/mL; MIC (Staphylococcus aureus [5]): 8 µg/mL (≈ 13.4 µM); MIC (Staphylococcus aureus [6]): 8 µg/mL (≈ 13.4 µM); MIC [7]: 4 µg/mL (≈ 6.68 µM); MIC (Staphylococcus aureus [8]): 2 µg/mL (≈ 3.34 µM); MIC (Enterococcus faecium): 16 µg/mL (≈ 26.7 µM); MIC (Staphylococcus aureus [9]): 8 µg/mL (≈ 13.4 µM)

**Q.** With `CCNc1nc(Sc2cccc(C(=O)O)c2)nc2c1c(CC)nn2-c1cc(Cl)cc(Cl)c1` as the molecule, how does the MNEC [2] read?
**A.** 8 µg/mL

**Q.** What does the source list for `Nc1nc(Sc2cccc(C(=O)O)c2)nc2c(-c3ccc(Cl)c(Cl)c3)cnn12`?
**A.** MIC (Streptococcus pyogenes): 0.5 µg/mL (≈ 1.16 µM); MIC (Staphylococcus aureus [3]): > 32 µg/mL; MIC (Staphylococcus aureus [4]): > 32 µg/mL; MNEC [2]: 1 µg/mL; MIC (Staphylococcus aureus [5]): > 32 µg/mL; MIC (Staphylococcus aureus [6]): > 32 µg/mL; MIC [7]: 4 µg/mL (≈ 9.25 µM); MIC (Staphylococcus aureus [8]): > 32 µg/mL; MIC (Enterococcus faecium): 32 µg/mL (≈ 74 µM); MIC (Staphylococcus aureus [9]): > 32 µg/mL

**Q.** `CCc1nn(-c2cc(Cl)cc(Cl)c2)c2nc(Oc3ccc4c(C)cc(=O)oc4c3)nc(N)c12` was tested. Which MNEC [1] did it give?
**A.** > 125 µg/mL

**Q.** With `CCc1nn(-c2cccc(F)c2)c2nc(Oc3ccc4c(O)cc(=O)oc4c3)nc(N)c12` as the molecule, how does the MNEC [2] read?
**A.** 1 µg/mL

**Q.** Which MNEC [1] does the source give for `CCOC(=O)c1cccc(Oc2nc(N)c3c(CC)nn(-c4cc(Cl)cc(Cl)c4)c3n2)c1` here?
**A.** 125 µg/mL

**Q.** `Cc1nn(-c2cc(Cl)cc(Cl)c2)c2nc(Sc3cccc(C(=O)O)c3)nc(N)c12` was tested. Which MNEC [2] did it give?
**A.** 1 µg/mL

**Q.** Which results are given for `CCc1nn(-c2cc(Cl)cc(Cl)c2)c2nc(Oc3ccc(C)nc3)nc(N)c12`?
**A.** MNEC [1]: < 16 µg/mL; MNEC [2]: > 16 µg/mL

**Q.** For `Nc1nc(Sc2cccc(C(=O)O)c2)nc2c1cnn2-c1cc(Cl)cc(Cl)c1`, which MNEC [2] is on record?
**A.** 1 µg/mL

**Q.** Which MNEC [1] does the source give for `CCOC(=O)c1cccc(Oc2nc(N)c3cnn(-c4cc(Cl)cc(Cl)c4)c3n2)c1` here?
**A.** 125 µg/mL

**Q.** With `Cc1nn(-c2cc(Cl)cc(Cl)c2)c2nc(Oc3ccc4c(O)cc(=O)oc4c3)nc(N)c12` as the molecule, how does the MNEC [2] read?
**A.** 0.25 µg/mL

**Q.** `CCc1nn(-c2cc(Cl)cc(Cl)c2)c2nc(Oc3ccc4c(O)cc(=O)oc4c3)nc(N)c12` was tested. Which MNEC [2] did it give?
**A.** 0.06 µg/mL

**Q.** How did the MNEC [2] turn out when `Cc1ccc(Oc2nc(N)c3cnn(-c4cc(Cl)cc(Cl)c4)c3n2)cn1` was run?
**A.** > 125 µg/mL

**Q.** How did the MIC (Staphylococcus aureus [3]) turn out when `CCc1nn(-c2cc(Cl)cc(Cl)c2)c2nc(Sc3cccc(C(=O)O)c3)nc(N)c12` was run?
**A.** 4 µg/mL (≈ 8.69 µM)

**Q.** And the MIC (Staphylococcus aureus [4])?
**A.** 16 µg/mL (≈ 34.8 µM)

**Q.** And the MNEC [2]?
**A.** 0.25 µg/mL

**Q.** And the MIC (Staphylococcus aureus [5])?
**A.** 32 µg/mL (≈ 69.5 µM)

**Q.** And the MIC (Staphylococcus aureus [6])?
**A.** 32 µg/mL (≈ 69.5 µM)

**Q.** What about the MIC [7] of the same molecule?
**A.** 0.5 µg/mL (≈ 1.09 µM)

**Q.** And the MIC (Staphylococcus aureus [8])?
**A.** 2 µg/mL (≈ 4.34 µM)

**Q.** And the MIC (Enterococcus faecium)?
**A.** > 32 µg/mL

**Q.** What about the MIC (Staphylococcus aureus [9]) of the same molecule?
**A.** 16 µg/mL (≈ 34.8 µM)

**Q.** How did the MIC (Streptococcus pyogenes) turn out when `CCc1nn(-c2cc(Cl)cc(Cl)c2)c2nc(Oc3ccc4c(O)c(NC(C)=O)c(=O)oc4c3)nc(N)c12` was run?
**A.** 1 µg/mL (≈ 1.85 µM)

**Q.** And the MIC (Staphylococcus aureus [3])?
**A.** 4 µg/mL (≈ 7.39 µM)

**Q.** And the MIC (Staphylococcus aureus [4])?
**A.** 16 µg/mL (≈ 29.6 µM)

**Q.** What about the MNEC [2] of the same molecule?
**A.** 0.5 µg/mL

**Q.** What about the MIC (Staphylococcus aureus [5]) of the same molecule?
**A.** 16 µg/mL (≈ 29.6 µM)

**Q.** And the MIC (Staphylococcus aureus [6])?
**A.** 16 µg/mL (≈ 29.6 µM)

**Q.** What about the MIC [7] of the same molecule?
**A.** 4 µg/mL (≈ 7.39 µM)

**Q.** And the MIC (Staphylococcus aureus [8])?
**A.** 8 µg/mL (≈ 14.8 µM)

**Q.** And the MIC (Enterococcus faecium)?
**A.** > 32 µg/mL

**Q.** What about the MIC (Staphylococcus aureus [9]) of the same molecule?
**A.** 8 µg/mL (≈ 14.8 µM)

**Q.** Which results are given for `CO[C@@H]1[C@@H](OC(N)=O)[C@@H](O)[C@H](Oc2ccc3c(O)c(NC(=O)c4ccc(O)c(CC=C(C)C)c4)c(=O)oc3c2C)OC1(C)C` [NOVOBIOCIN]?
**A.** MIC (Streptococcus pyogenes): 2 µg/mL (≈ 3.26 µM); MIC (Staphylococcus aureus [3]): 0.25 µg/mL (≈ 0.408 µM); MIC (Staphylococcus aureus [4]): 0.25 µg/mL (≈ 0.408 µM); MIC (Staphylococcus aureus [5]): 8 µg/mL (≈ 13.1 µM); MIC (Staphylococcus aureus [6]): 16 µg/mL (≈ 26.1 µM); MIC [7]: 0.12 µg/mL (≈ 0.196 µM); MIC (Staphylococcus aureus [8]): 8 µg/mL (≈ 13.1 µM); MIC (Enterococcus faecium): 8 µg/mL (≈ 13.1 µM); MIC (Staphylococcus aureus [9]): 0.25 µg/mL (≈ 0.408 µM)

**Q.** Which MNEC [2] does the source give for `Cc1nn2c(N)nc(Oc3ccc4c(O)cc(=O)oc4c3)nc2c1C#N` here?
**A.** 8 µg/mL

**Q.** How did the MNEC [2] turn out when `CCc1nn(-c2cc(Cl)cc(Cl)c2)c2nc(Oc3ccc4c(O)c(C(C)=O)c(=O)oc4c3)nc(N)c12` was run?
**A.** 2 µg/mL

**Q.** For `CCc1nn(-c2cc(Cl)cc(Cl)c2)c2nc(Sc3cccc(C(=O)O)c3)nc(NC3CC3)c12`, which MNEC [2] is on record?
**A.** 8 µg/mL

**Q.** Which MNEC [2] does the source give for `CCc1nn(-c2cc(Cl)cc(Cl)c2)c2nc(Oc3ccc4c(O)cc(=O)oc4c3)nc(NC3CC3)c12` here?
**A.** 4 µg/mL

**Q.** `Cc1nn2c(N)nc(Sc3cccc(C(=O)O)c3)nc2c1C#N` was tested. Which MNEC [2] did it give?
**A.** 0.5 µg/mL

**Q.** For `CCc1nn(-c2cc(Cl)cc(Cl)c2)c2nc(Oc3ccc4c(N(C)C)cc(=O)oc4c3)nc(N)c12`, which MNEC [1] is on record?
**A.** 125 µg/mL

**Q.** How did the MNEC [2] turn out when `COc1ccc(-c2cnn3c(N)nc(Oc4ccc5c(O)cc(=O)oc5c4)nc23)cc1OC` was run?
**A.** 0.1 µg/mL
